Assay outcomes: PubChem BioAssay, The Scripps Research Institute Molecular Screening Center
TAAR1 antag – antagonists of human TAAR1. Q96RJ0. CHO RD-HGA16 TAAR1, Fluo-8 calcium fluorescence, antagonist. inhibition, % at 3 µM. actives 1.5% (n = 360,000). AID 624466;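 active = inhibition above a per-plate cutoff, the mean inhibition of test compounds on that plate plus 3 SD, cut at about 49% in these data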;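 note: 0% = DMSO plus EC80 beta-PEA response and 100% = DMSO alone without agonist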
Target sequence (Q96RJ0 whole entry, looked up): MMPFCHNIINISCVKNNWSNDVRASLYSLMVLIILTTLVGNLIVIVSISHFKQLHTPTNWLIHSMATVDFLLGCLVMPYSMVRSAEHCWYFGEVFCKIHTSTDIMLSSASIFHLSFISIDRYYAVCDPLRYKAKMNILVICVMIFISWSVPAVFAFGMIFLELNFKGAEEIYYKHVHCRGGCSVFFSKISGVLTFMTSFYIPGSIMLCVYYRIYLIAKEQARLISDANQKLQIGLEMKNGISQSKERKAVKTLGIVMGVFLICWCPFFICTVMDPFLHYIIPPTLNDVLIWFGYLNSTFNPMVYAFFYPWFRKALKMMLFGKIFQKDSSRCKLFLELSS
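Test system – hTAAR1-expressing CHO RD-HGA16 cells, Gα16-coupled · Also added – β-PEA at EC80 concentration, post-compound challenge · Compound – 3 µM, single point · Incubation – dye loading 75 min at 37 °C, then 30 min room temperature · Measured by – Fluo-8 intracellular calcium dye fluorescence, real-time kinetic reads · Benchmarks – vehicle and agonist controls · Replicates – singlicate, one well per test compound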
OX1R antag-1 – antagonists of human orexin 1 receptor; O43613; CHO/OX1R cells, Fluo-8 calcium fluorescence, orexin A; inhibition, % at 5 µM; actives 0.43% (n = 330,000); AID 434989;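 active = inhibition above its plate's threshold, mean inhibition of all tested compounds on the plate plus 3 SD, cut at about 37% in these data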;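 note: 0% = orexin A challenge wells and 100% = SB-334867-A antagonist wells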
OX1R antag-2 – blocks the human orexin 1 receptor; O43613; OX1R-expressing cells, FRET antagonist read-out; inhibition, % at 6.6 µM; actives 1.8% (n = 330,000); AID 485270; in the data active = inhibition mostly above about 38%, no sharp cut-off; inactive = mostly below about 40%;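 note: 0% = agonist challenge alone and 100% = reference antagonist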
TAAR1 agonist – agonists of human TAAR1; CHO RD-HGA16 TAAR1, Fluo-8 calcium fluorescence; vehicle wells 0%, saturating PEA agonist 100%; activation, % at 3 µM; actives 0.99% (n = 360,000); AID 624467;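 active = activation above the mean activation of all test compounds in the run plus 3 SD, cut at about 38% in these data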
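Repeats: no replicates (n 1) | Material: CHO-derived RD-HGA16 cells with stable Gα16 and human TAAR1 | Technique: Kinetic Fluo-8 calcium fluorescence | Schedule: 17-24 h seeding, 75 min 37 °C dye, 30 min RT | Evaluation: % activation from peak over basal fluorescence ratio, DMSO-to-PEA scaled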
GPR7 antag – blocks human GPR7 receptor signaling. actives 1.1% (n = 290,000). GPR7-expressing cells, fluorescence antagonist assay. inhibition, % at 4.4 µM. AID 1861; in the data active = inhibition above about 16%, passing the limit was not always enough;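 note: cells stimulated with the agonist NPW; 0% = agonist with vehicle and 100% = vehicle without agonist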
Target sequence (P48145 whole entry, looked up): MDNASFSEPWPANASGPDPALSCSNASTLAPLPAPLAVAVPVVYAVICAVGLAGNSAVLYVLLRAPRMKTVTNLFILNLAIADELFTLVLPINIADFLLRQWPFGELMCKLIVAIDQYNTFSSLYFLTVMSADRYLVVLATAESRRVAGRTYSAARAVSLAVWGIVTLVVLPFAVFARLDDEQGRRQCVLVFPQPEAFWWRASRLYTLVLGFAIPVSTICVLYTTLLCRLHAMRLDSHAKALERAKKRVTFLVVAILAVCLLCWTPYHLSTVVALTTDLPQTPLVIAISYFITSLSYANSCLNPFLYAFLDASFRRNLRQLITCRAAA
CHO parental Ca – signal in parental CHO cells, OX1R antagonist counter-screen; actives 0.63% (n = 330,000); inhibition, % at 5.6 µM; parental CHO-K1, ATP-induced calcium, Fluo-8 fluorescence;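 active = inhibition above that plate's mean sample inhibition plus 3 SD, cut at about 26% in these data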;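 note: 0% = ATP-challenged DMSO wells and 100% = DMSO wells without ATP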
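Material: parental CHO cells / Compound: single nominal dose of 5.6 µM per compound / Signal: Fluo-8 fluorescence / Replicates: singlicate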
Starred values were filed as active, the others as inactive; / = no result shown. Compounds with a hit are over-represented: about 4.6% of the library has one in this group of screens.

SMILES | TAAR1 antag | OX1R antag-1 | OX1R antag-2 | TAAR1 agonist | GPR7 antag | CHO parental Ca
O=C(CSc1nnc(-c2cccs2)n1Cc1ccco1)Nc1ccc2c(c1)OCO2 | 3 | -6 | 23 | 2 | 4 | -27
O=C(c1ccccn1)N(Cc1cccs1)C1(C(=O)NC2CCCCC2)CCCCC1 | -39 | -18 | 5 | 1 | 3 | -19
CSc1ccccc1NC(=O)c1cc(-c2cccnc2)nc2ccc(Br)cc12 | 50* | -8 | 11 | 4 | -12 | -19
CC(=CC(=O)c1ccccc1)c1ccccc1 | -15 | / | / | 1 | / | /
COCCNC(=O)Nc1ccc2nc(-c3cccs3)c(-c3cccs3)nc2c1 | 32 | 5 | 51 | 8 | 4 | 1
COc1ccc(-c2cnc3c(NC(C)=O)cc(-c4ccccc4OC)cn23)cc1OC | 52* | / | / | 7 | / | /
Cc1ccccc1CS(=O)(=O)c1nnc([C@H](Cc2ccccc2)NC(=O)OC(C)(C)C)o1 | 23 | 34 | 1 | 2 | 0 | 51*
Cc1cccc(N2CCN(C(=O)C3CC(=O)N(c4ccc5c(c4)OCCO5)C3)CC2C)c1 (centres undefined) | 55* | 1 | -4 | 17 | / | -14
C[C@H](NC(=O)c1nc[nH]c1C(=O)NC1CCN(C(=O)OC(C)(C)C)CC1)C(=O)OCc1ccccc1 | 56* | -10 | 19 | 9 | -14 | -22
O=C(COC(=O)c1ccc([N+](=O)[O-])o1)Nc1ccc(Br)cc1F | 16 | -7 | 28* | -3 | / | 0
CC(C)(O)C(O)COc1c2ccoc2cc2oc(=O)ccc12 (centres undefined) | -6 | 2 | 12 | 2 | -15 | -4
CC(C)NC(=O)c1ccc2c(=O)n(CC3CCCO3)c(=S)[nH]c2c1 (centres undefined) | -11 | -12 | 8 | 1 | 17* | -6
Cc1nn(-c2ccccc2)c(C)c1NC(=O)COC(=O)CCOc1ccccc1 | -8 | -31 | 7 | 6 | / | -7
CC(=O)NC(c1cccc(F)c1)c1nc(-c2cnn(C)c2)cs1 (centres undefined) | -18 | / | / | 1 | / | /
COc1ccc(-c2cc(-c3nnc(COC(=O)C4CC4)o3)c3ccccc3n2)cc1OC | 52* | -13 | 19 | 9 | -8 | -2
Cc1ccc(-c2nc3cc(N)ccc3o2)c(C)c1 | -11 | -13 | 29 | 11 | -6 | -14
CCCNC(=O)c1cc(C2CCCCN2C(=O)c2ccc(OC)cc2)on1 (centres undefined) | -17 | / | / | 2 | / | /
CNC(=O)c1[nH]cnc1C(=O)N[C@@H](Cc1ccccc1)C(=O)OCc1ccccc1 | 59* | -28 | 22 | 13 | -16 | -1
CON(c1nc(N(C)C)nc(N(C)C)n1)S(=O)(=O)c1ccccc1Cl | -1 | 1 | 31* | -2 | -7 | -6
CCN(CC(=O)NCc1cccs1)C(=O)c1ccc([N+](=O)[O-])o1 | -13 | -17 | 64* | 1 | / | -5
COc1ccc(CCC(=O)Nc2nc3ccccc3[nH]2)cc1 | 21 | 21 | -1 | 10 | -13 | 70*
O=C(Nc1ccc(F)cc1)Nc1ccc(NC(=O)c2ccccc2O)cc1 | 58* | 5 | 11 | 41* | 8 | 16
Cc1cccc(N2CCN(C(C(=O)NCc3ccccc3)c3ccc(F)cc3)CC2)c1C (centres undefined) | 26 | / | / | 4 | / | /
Cc1cc(C(=O)COC(=O)c2ccc(N)c([N+](=O)[O-])c2)c(C)n1Cc1ccc2c(c1)OCO2 | 1 | -9 | 5 | 0 | -5 | -9
COc1ccc(S(=O)(=O)Nc2ccc(S(=O)(=O)N3CCCC3)cc2)cc1 | 3 | -2 | 2 | 6 | -3 | -4
SMILES | TAAR1 antag | OX1R antag-1 | OX1R antag-2 | TAAR1 agonist | GPR7 antag | CHO parental Ca
COc1ccc2cc(S(=O)(=O)n3cnc(C)c3)ccc2c1 | 1 | -6 | 4 | 6 | 9 | -10
O=C(NC1CCCC1)c1ccc2nc(-c3ccco3)c(-c3ccco3)nc2c1 | / | -12 | 63* | / | -12 | -7
COC(=O)N/N=C/c1c(C)c(C(=O)c2ccc(F)cc2)n2ccccc12 | 48 | -29 | 21 | 12 | 5 | -22
CCn1c2ccccc2c2cc(CNCc3ccc(OC)cc3OC)ccc21 | 3 | 16 | 22 | 46* | 29* | -13
CCN(CC)C(=O)C1=C(C)N(CCCN2CCCC2=O)C(=O)C(CC(=O)NCCc2ccccn2)C1 (centres undefined) | -25 | / | / | 10 | / | /
O=C1CCCC/C=C\C[C@H](CC(=O)N(CCO)Cc2ccccc2)C(=O)NC[C@H](c2ccccc2)O1 | -5 | -13 | 9 | 4 | / | -6
O=C(NCC1CCCO1)c1ccc(COCC(F)(F)C(F)F)cc1 (centres undefined) | -8 | -6 | 10 | -2 | 17* | -1
O=C(CCNS(=O)(=O)c1ccccc1)N1CCN(c2ccccc2F)CC1 | 2 | -14 | 22 | 2 | 2 | -24
CCCCCCN1C=C/C(=C\C=C(C#N)C#N)c2ccccc21 | 13 | 10 | 46 | 10 | -6 | -1
O=C(NCc1ccco1)c1cccn2c(=O)c3sccc3nc12 | -2 | -29 | 42* | 5 | -3 | -21
COCCOc1cc(Nc2nnc(C(F)(F)F)s2)c(Cl)cc1Cl | 5 | -24 | 21 | 7 | -10 | 3
c1ccc(-c2nc(-n3nc4ccccc4n3)nc3ccccc23)cc1 | 65* | -32 | 17 | 5 | -1 | -17
CCN(CC)c1ccc2c(C)c(Cl)c(=O)oc2c1 | 14 | -22 | 16 | 7 | -1 | -19
COc1ccc(-c2nc(CS(=O)CC(=O)NCCc3ccc(OC)c(OC)c3)c(C)o2)cc1 (centres undefined) | 3 | -22 | 9 | -1 | -11 | -2
O=[N+]([O-])c1ccc(CSc2ccccn2)cc1 | 4 | -5 | 2 | -1 | 2 | -6
O=C(Cc1ccccc1)Nn1c(O)c(/C=C2\C=Nc3ccccc32)sc1=S | 54* | 21 | 43 | 22 | 0 | 4
COc1ccc(CC(=O)N2CCN(S(=O)(=O)c3cccs3)CC2)cc1OC | -25 | -13 | 5 | 1 | -13 | -16
COc1ccc(N/C(N)=N/c2nc(C)cc(C)n2)cc1 | 55* | / | / | 19 | / | /
NC(CSC(c1ccccc1)(c1ccccc1)c1ccc2c(c1)OCO2)C(=O)O (centres undefined) | -6 | / | / | -2 | / | /
O=C(Nc1cccc(Cl)c1)C1C2CCC3C(CCC21)C3(Cl)Cl (centres undefined) | 14 | 4 | 35 | 4 | 42* | -16
COc1ccc(C(=O)COC(=O)CNC(=O)c2ccccc2)cc1F | 8 | -2 | 2 | -2 | / | -7
O=[N+]([O-])c1cccc(-c2nc(-c3ccccc3)no2)c1 | -5 | -17 | 12 | 18 | -8 | 0
CSc1nsc(N/N=C/c2ccccc2)c1C#N | -10 | -10 | 12 | 8 | -14 | 7
Cc1ccc(NS(=O)(=O)c2ccc3c(c2)CC(=O)N3)cc1C | -29 | -7 | 5 | 8 | 6 | 0
Cc1ccc(S(=O)(=O)N2CCCN(c3nc4cc(C)ccc4cc3C#N)CC2)cc1 | 4 | 38 | 48* | -2 | -6 | -21
Cc1cc(=O)oc2cc(OCC(=O)NCCc3ccccc3)ccc12 | 6 | -22 | 17 | 0 | 11 | -26
